Measured values pooled from the literature.
Lines come from different studies, so protocols differ.
Target: Serine/threonine-protein kinase DCLK3 (DCLK3, Homo sapiens, UniProt Q9C098)
Residues used in one study (Q9C098 1-648): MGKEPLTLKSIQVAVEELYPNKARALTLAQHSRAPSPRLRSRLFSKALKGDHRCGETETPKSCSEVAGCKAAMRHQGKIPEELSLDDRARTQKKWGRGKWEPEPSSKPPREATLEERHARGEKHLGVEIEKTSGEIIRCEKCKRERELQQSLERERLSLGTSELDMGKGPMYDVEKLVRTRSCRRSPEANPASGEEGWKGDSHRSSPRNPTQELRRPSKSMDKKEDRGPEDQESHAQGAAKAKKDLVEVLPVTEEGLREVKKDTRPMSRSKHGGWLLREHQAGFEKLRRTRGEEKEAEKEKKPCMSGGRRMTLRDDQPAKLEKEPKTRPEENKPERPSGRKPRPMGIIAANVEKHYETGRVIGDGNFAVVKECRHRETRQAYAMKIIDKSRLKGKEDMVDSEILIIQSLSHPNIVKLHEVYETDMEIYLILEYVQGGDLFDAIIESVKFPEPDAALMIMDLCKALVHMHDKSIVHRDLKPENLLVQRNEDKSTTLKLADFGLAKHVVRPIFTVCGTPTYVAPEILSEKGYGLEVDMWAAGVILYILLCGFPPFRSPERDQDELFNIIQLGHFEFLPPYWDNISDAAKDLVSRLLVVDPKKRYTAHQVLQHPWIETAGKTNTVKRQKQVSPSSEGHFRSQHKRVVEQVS

| Structure (SMILES) | observed | method | tested at | remaining binding [%] |
| --- | --- | --- | --- | --- |
| CC(C)(O)c1cncc(-c2nc3ccc(F)cc3n2C2CC2)c1 | cell-free assay | competition with immobilised ligand | 1 µM | 100 |
| c1cnn2ncc(-c3ccnc(N4CCC45COC5)n3)c2c1 | binding |  | 1 µM | 100 |
| Nc1ncc2c(n1)-c1c([nH]c3ccc(C#CC4CC4)cc13)CCCC2 | binding | competition with immobilised ligand | 1 µM | 100 |
| CN(C)c1ncnc(-c2ccc3nc(Nc4cc(CN5CCN(C(=O)CC(F)(F)F)CC5)ccn4)[nH]c3c2)c1Cl | cell-free assay | competition with immobilised ligand | 1 µM | 92 |
| O=C(c1ccc(Nc2ncc(Cl)c(-c3ccc(Cl)s3)n2)cc1)N1CCC(N2CCCC2)CC1 | binding | competition with immobilised ligand | 1 µM | 14 |
| CC1=C(C#N)[C@@H](c2ccc3[nH]nc(C)c3c2)C(C#N)=C(c2ccc(Cl)cc2)N1 | cell-free assay | competition with immobilised ligand | 1 µM | 71.3 |
| O=C(Nc1c[nH]nc1C(=O)NC1CCNCC1)c1cc(F)cc(F)c1 | binding | competition with immobilised ligand | 1 µM | 93 |
| COc1ccc2c(c1)O[C@@H](c1ccc(OC)c(OC)c1)C[C@H]2NC(=O)C1(c2ccc3c(c2)OC(F)(F)O3)CC1 | cell-free assay | competition with immobilised ligand | 1 µM | 98 |
| C[C@@H]1CCN(c2nccc(-c3cnn4ncccc34)n2)C1 | binding |  | 1 µM | 100 |
| COc1cnc(Nc2cccc(S(N)(=O)=O)c2)nc1N1CCN(c2ccccc2)C(=O)C1 | binding | competition with immobilised ligand | 1 µM | 100 |
| CN([C@@H]1CCc2c(CC(=O)O)c3ccccc3n2C1)S(=O)(=O)c1ccc(F)cc1 | cell-free assay | competition with immobilised ligand | 1 µM | 99 |
| N[C@@H]1CCN(c2nccc(-c3cnn4ncccc34)n2)C1 | binding |  | 1 µM | 100 |
| CCN1CCN(Cc2ccc(C(=O)Nc3ccc(C)c(Oc4ccc5c(c4)CC(=O)N5)c3)cc2C(F)(F)F)CC1 | binding | competition with immobilised ligand | 1 µM | 100 |
| Cc1cnc(Nc2ccc(C(=O)N3CCC(N4CCCC4)CC3)cc2)nc1-c1cc2ccccc2s1 | binding | competition with immobilised ligand | 1 µM | 0.5 |
| O=C(NS(=O)(=O)c1ccc(NCC2CCOCC2)c([N+](=O)[O-])c1)c1ccc(N2CCN(Cc3ccc(C(F)(F)F)cc3-c3ccc(Cl)cc3)CC2)cc1Oc1cnc2[nH]ccc2c1 | cell-free assay | competition with immobilised ligand | 1 µM | 93 |
| CC1CCCN1c1nccc(-c2cnn3ncccc23)n1 (stereo not drawn) | binding |  | 1 µM | 100 |
| O=C(c1ccc(Nc2ncc(Cl)c(-c3cc4ccccc4s3)n2)cc1)N1CCC(N2CCCC2)CC1 | binding | competition with immobilised ligand | 1 µM | 0.9 |
| CN(CCCC(F)(F)F)c1nccc(-c2cnn3ncccc23)n1 | binding |  | 1 µM | 85 |
| FC(F)(F)Oc1cccc(-c2cnc3ccc(-c4ccncc4)nn23)c1 | cell-free assay | competition with immobilised ligand | 5 µM | 100 |
| CN(C)c1nccc(-c2cnc3ncccn23)n1 | binding |  | 1 µM | 76 |
| CNC(=O)[C@@H]1CC[C@@H](n2c(-c3ccc4cnccc4c3)nc3ccc(C(=O)NCc4cccc(C(N)=O)c4)cc32)C1 | binding | competition with immobilised ligand | 1 µM | 100 |
